Fewer inactive variants are shown than the library holds.
B1: tRNA (parent)
chain: GUUCCGUUGGCGUAAUGGUAACGCGUCUCCCUCCUAAGGAGAAGACUGCGGGUUCGAGUCCCGUACGGAACG

Variants of: B1
Assay: yeast fitness relative to wild type (ratio to wild type); higher = fitter; tRNA-Arg(CCU), competitive growth, 37 C, YPD
How it was run: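 A pool of Saccharomyces cerevisiae strains, each with a tRNA-Arg(CCU) gene variant at the native genomic locus, was competed in YPD at 37°C for 24 hours across six parallel replicates. The variants had been chemically synthesised at a 3% per-site mutation rate over 69 sites, and gene amplicons before and after competition were read by 100-nucleotide paired-end sequencing. Darwinian fitness relative to wild type rested on changes in genotype frequencies. Genotypes required ≥ 100 starting reads, and estimates < 0.5 were set to 0.5.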

Variant | yeast fitness
G25C C31U | 0.87
G25A U35A A36U C61U | ≤ 0.5
G25C C31G C34G C61U | ≤ 0.5
G25C C31U G68U | 0.587
G25C C29U C33U A40G G52A U59C A65U | ≤ 0.5
G25C C34A C66U | 0.54
G25C C29A | 0.696
G25A U64A | 0.901
G25A U64C | 0.902
G25C C34U C66U | ≤ 0.5
G25C C31G C34G C61U A69U | ≤ 0.5
G25A U35A G52A U59C C66A G67A | ≤ 0.5
G25A G51C C66U | ≤ 0.5
G25C C46U G50A C66U | 0.716
G25A G48C C49G | ≤ 0.5
G25C C31U G56A | 0.616
G25A G44C C61G | 0.526
G25C C33A A45C C46A | 0.518
G25C C61G G67C | 0.527
G25C C29G G52A A69U | ≤ 0.5
G25C C33A A43U A57U A69U | ≤ 0.5
G25A U53A G63A | 0.523
G25C C46A G58A | ≤ 0.5
G25C A45G | 0.869

Variant | yeast fitness
G25C A45C | 1.06
G25C A42U C46U | 0.502
G25A G51A | 0.861
G25C C31U U32A C49U | ≤ 0.5
G25A U28A A36U A37U A42U | ≤ 0.5
G25C A40G A57C A69U A70C | ≤ 0.5
G25A G48C G52C C55U | ≤ 0.5
G25C A37G A40C C61G | ≤ 0.5
G25A G63A | 0.949
G25A G63C | 0.737
G25C | 1
G25C C31A G48A C61A A65G | 0.558
G25A G58C A69C | 1.01
G25C C29G G41A C49U G63A A65G C66U | ≤ 0.5
G25A G50A G63C | 0.641
G25A U35G | 0.603
G25A U35C | 0.942
G25A U32C G41A G56A | 0.553
G25A U26A C31U G38A A42G A43U | 0.52
G25C A43U G50A G68A | ≤ 0.5
G25C C60A G67C | ≤ 0.5
G25C C31G G51C | ≤ 0.5
G25C C30G | 0.582
G25C C30U | 0.669

Variant | yeast fitness
G25C C62G C66G G67U | ≤ 0.5
G25C C34A | 0.625
G25A G48A C62G A69U | 0.749
G25C C30G A36U C46U A65G | ≤ 0.5
G25C C34G C61U C66G | ≤ 0.5
G25C C27G G58A | ≤ 0.5
G25A G50U | 0.826
G25A G50A | 0.997
G25C C34G G39U U47G | ≤ 0.5
G25C A70U | 0.867
G25C A70C | 1.05
G25C A70G | 0.873
G25C A65C | 1.03
G25A U26C C29G A45G | ≤ 0.5
G25A G52A A70U | 0.666
G25A G68C | 0.938
G25A U35C A43G C55U | ≤ 0.5
G25C C31U U53C | 0.633
G25A G48C | 1.14
G25A U26C C29G C61A | ≤ 0.5
G25C A40U A42C G52A U64C C66U | ≤ 0.5
G25A U26A C55G G68C A69G | ≤ 0.5
G25A U28A A65U | 0.697
G25C C31G A42G U54G | ≤ 0.5

Variant | yeast fitness
G25C A43U C61G G67C | ≤ 0.5
G25C C61U C66U | 0.652
G25C C46U G50A | 0.889
G25C A45U C60A | ≤ 0.5
G25C C31U U32A C46U | ≤ 0.5
G25C A45C C46A | 0.991
G25A U32A C49U U53A | ≤ 0.5
G25A G58A | 0.872
G25A G58C | 0.901
G25C A42G A45C U47C C62U | ≤ 0.5
G25C C31U U32A C55A A69U | ≤ 0.5
G25C C29U A42U | 0.664
G25C C33G G50C U54C | ≤ 0.5
G25C C49U G51A A57G | ≤ 0.5
G25C A36G G48A C60A | ≤ 0.5
G25C A40C C55U | 0.708
G25C A43U G50A A70C | ≤ 0.5
G25A U47C | 0.93
G25A G52A C66U | 0.637
G25A G58C C66U | 0.778
G25C C29G C60G | ≤ 0.5
G25C G38C G48C C49G | ≤ 0.5
G25A U59C | 0.775
G25A U28G | 0.762

Variant | yeast fitness
G25C G39A G63C A70U | ≤ 0.5
G25C C31U U32A C49G C60U | ≤ 0.5
G25C A36G | 0.864
G25C A36U | 0.724
G25C A36C | 0.718
G25C C62U | 0.999
G25C C62A | 0.845
G25C A69C | 1.07
G25C C31A A43U U54A | ≤ 0.5
G25C C34A C46U | 0.555
G25A G56A | 0.919
G25C A40U C49U | 0.66
G25C G38A A65G | 1.04
G25C C46G C49U U64G | ≤ 0.5
G25A G67C | 0.992
G25C C55G | ≤ 0.5
G25C C55A | 0.68
G25C A40G A65C | 0.653
G25C C34U A45C | 0.54
G25C C29G C46G G51C | ≤ 0.5
G25A U26C A36G | 1.07
G25A G44A | 0.841
G25C G39A C66U | 0.504
G25C C27G C62U | 0.597

Variant | yeast fitness
G25A G48A A70C | 1.13
G25C C46U | 1.06
G25C C46G | 0.938
G25C C30G C33U A45G U47G G50C G63A | ≤ 0.5
G25A G52A A57G G67A | ≤ 0.5
G25A U47C U64C A70C | 1.06
G25C C29U C33A C49G | 0.714
G25C C55U A57U | 0.551
G25C C49U G51A C60A A70G | ≤ 0.5
G25C C34U G41A C49G | 0.54
G25C C29G C46G | ≤ 0.5
G25C A43C C62A U64G C66G | ≤ 0.5
G25C A42G | 0.911
G25A U26A C31U G38A A42G A43U G48C G68C | ≤ 0.5
G25C C46A G50C | 0.618
G25C C49U | 1.01
G25C C33A | 0.758
G25C C33G | 0.662
G25C A40U A42C G52A | ≤ 0.5
G25A G50A A69C | 0.676
G25C A40C | 0.848
G25C A40G | 0.645
G25C A42G C55U | ≤ 0.5
G25C C34U A36C G41A C49G | ≤ 0.5

Variant | yeast fitness
G25C C49U C62G C66U | 0.539
G25C C27A C31G | ≤ 0.5
G25A G50A C55A C66A | ≤ 0.5
G25C C30G U32G A42C C49U | 0.543
G25C C29G C33U G39U | ≤ 0.5
G25C C46G U53G C66A | 0.81
G25C C29A G52A G67A | ≤ 0.5
G25C A40U G48C | ≤ 0.5
G25C C33U G50C | ≤ 0.5
G25C C49U G67U G68C A69U | ≤ 0.5
G25C C31U U35C | 0.53
G25C C27U | 0.773
G25C C27A G51A | 0.549
G25C A40U A42C C61A C66U | ≤ 0.5
G25C C46G U64G | ≤ 0.5
G25C C31A A37C U47C C61U | 0.702
G25C C30U U54C | ≤ 0.5
G25C C29G G41A C49U A65G C66U | 0.583
G25A U54G | 0.566
G25A U54C | 0.87
G25C C30G C60U | ≤ 0.5
G25C A43C | 1.03
G25C C33A A57U | 0.718

Source: the RNAGym collection of RNA variant scans (doi:10.1126/science.aae0568)
